Experiment [1] concerns the target Cyclin-dependent kinase 2/cyclin E (Homo sapiens, UniProt P24941). Briefly: Inhibitory concentration against Cyclin-dependent kinase 2-cyclin E. Type of experiment: protein-complex assay.
Experiment [2] addresses Cyclin-dependent kinase 4/cyclin D1 (Homo sapiens, UniProt P11802). The experiment is described as follows: Inhibitory concentration against Cyclin-dependent kinase 4-cyclin D1. Type of experiment: protein-complex assay. Summed up:
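CDK4/cyclin D1 came from extracts of insect cells dually infected with baculovirus vectors. Reactions were started with 4 units of enzyme, run 15 min at room temperature, and stopped with EDTA. Product was captured on GSH-Sepharose and counted by scintillation.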

Another experiment deals with HCT-116. The experiment is described as follows: Inhibition of HCT116 colon carcinoma cell proliferation. The class given is functional, cell-based. The following applies: Homo sapiens. In a few lines: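 SRB colorimetric growth assay. Exponentially growing cells were seeded so they would undergo 3-5 doublings before reaching 85% confluence. Graded compound concentrations were added 18 h later, and cells were incubated 5 days at 37 °C in 5% CO2. Cells were fixed with cold TCA for 1 h at 4 °C, stained with 0.4% SRB in 1% acetic acid, solubilized in 10 mM Tris base, and OD read at 570 nm.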

By IC50 is commonly meant the concentration at which inhibition is half-maximal.

SMILES strings stand for the structures. Some results are limits rather than exact numbers.

Cyclin-dependent kinase 4/cyclin D1, sequence (P11802 whole entry): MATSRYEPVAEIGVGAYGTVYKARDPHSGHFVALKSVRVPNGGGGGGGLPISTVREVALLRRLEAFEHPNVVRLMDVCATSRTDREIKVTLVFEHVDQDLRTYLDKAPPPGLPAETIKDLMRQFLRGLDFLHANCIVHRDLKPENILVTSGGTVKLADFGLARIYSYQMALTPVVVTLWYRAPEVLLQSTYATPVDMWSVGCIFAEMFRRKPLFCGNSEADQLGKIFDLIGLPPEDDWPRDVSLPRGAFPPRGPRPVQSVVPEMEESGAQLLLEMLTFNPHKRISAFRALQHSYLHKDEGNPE
Cyclin-dependent kinase 4/cyclin D1, sequence (P24385 whole entry, further chain): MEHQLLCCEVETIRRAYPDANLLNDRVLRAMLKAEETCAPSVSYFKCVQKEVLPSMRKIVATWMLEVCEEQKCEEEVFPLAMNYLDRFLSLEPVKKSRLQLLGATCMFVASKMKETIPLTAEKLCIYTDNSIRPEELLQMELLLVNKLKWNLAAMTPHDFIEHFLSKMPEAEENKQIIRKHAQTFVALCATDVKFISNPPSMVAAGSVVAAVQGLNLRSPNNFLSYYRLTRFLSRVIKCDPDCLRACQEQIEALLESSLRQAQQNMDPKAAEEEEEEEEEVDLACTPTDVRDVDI

For `CC(=O)Nc1cccc2c1C(=O)c1c(-c3ccc(C)cc3)n[nH]c1-2`, the IC50 in experiment [1] amounted to 0.16 µM; in experiment [2], 0.49 µM.
Regarding `CC(C)c1[nH]nc2c1C(=O)c1c(NC(N)=O)cccc1-2`, the IC50 in experiment [1] is 0.084 µM; in experiment [2] it was greater than 1.9 µM.
Turning to `NCC1CCN(CC(=O)Nc2cccc3c2C(=O)c2c-3n[nH]c2-c2ccc(N3CCOCC3)cc2)CC1`, the IC50 was determined as 0.026 µM in experiment [1], 0.018 µM in experiment [2] and 0.11 µM in the experiment on HCT-116.
Turning to `CCc1[nH]nc2c1C(=O)c1c(NC(=O)CN3CCC(C(N)=O)CC3)cccc1-2`, the half-maximal inhibitory concentration (IC50) in experiment [1] was greater than 0.13 µM; in experiment [2] it was greater than 2.6 µM.
Taken in the same sequence, the figures for `O=C(CN1CCC(O)CC1)Nc1cccc2c1C(=O)c1c-2n[nH]c1-c1ccc(N2CCOCC2)cc1` were 0.085 µM and 0.11 µM.
The like results for `CC(=O)Nc1cccc2c1C(=O)c1c-2n[nH]c1C(C)(C)C` were, in that order, 0.98 µM and greater than 3.5 µM.
Turning to `CC(=O)Nc1cccc2c1C(=O)c1c-2n[nH]c1-c1ccc(N2CCCCC2)cc1`, the IC50 in experiment [1] worked out at 0.9 µM; in experiment [2] it was 0.68 µM.
With `CCCCc1[nH]nc2c1C(=O)c1c(NC(C)=O)cccc1-2`, the IC50 in experiment [1] and in experiment [2] was greater than 3.5 µM in each case.
As to `CCCc1[nH]nc2c1C(=O)c1c(NC(C)=O)cccc1-2`, the IC50 in experiment [1] and in experiment [2] was greater than 3.7 µM in each case.
As to `CC(=O)Nc1cccc2c1C(=O)c1c-2n[nH]c1C(C)C`, the IC50 in experiment [1] was 0.84 µM; in experiment [2] it was greater than 3.7 µM.
For `NCC1CCN(CC(=O)Nc2cccc3c2C(=O)c2c-3n[nH]c2C2CCCCC2)CC1`, 0.36 µM corresponded to half-maximal inhibition in experiment [2] (IC50).
Take `NC(=O)Nc1cccc2c1C(=O)c1c-2n[nH]c1C1CCCCC1`: the 50% inhibitory concentration (IC50) was 0.14 µM in experiment [1] and greater than 0.81 µM in experiment [2].
Take `CSc1ccc(-c2[nH]nc3c2C(=O)c2c(NC(C)=O)cccc2-3)cc1`: the IC50 in experiment [1] came out at 0.12 µM; in experiment [2], 0.34 µM.
For `CC(=O)Nc1cccc2c1C(=O)c1c-2n[nH]c1CC(C)C`, the IC50 in experiment [1] and in experiment [2] was greater than 3.5 µM each time.
For `CCc1[nH]nc2c1C(=O)c1c(NC(C)=O)cccc1-2`, the IC50 was 1.5 µM in experiment [1] and greater than 3.9 µM in experiment [2].
For `CN(C)c1ccc(-c2[nH]nc3c2C(=O)c2c(NC(=O)CN4CCOCC4)cccc2-3)cc1`, the IC50 in experiment [1] turned out to be 0.036 µM; in experiment [2], 0.11 µM.
With `CCOc1ccc(-c2[nH]nc3c2C(=O)c2c(NC(C)=O)cccc2-3)cc1`, the IC50 in experiment [1] was greater than 0.4 µM; in experiment [2] it was greater than 0.58 µM.
The like results for `CCc1[nH]nc2c1C(=O)c1c(NC(N)=O)cccc1-2` were, in that order, 0.29 µM and greater than 2 µM.
On to `NC(=O)Nc1cccc2c1C(=O)c1c-2n[nH]c1-c1cccs1`, for which the IC50 was 0.011 µM in experiment [1], 0.15 µM in experiment [2] and 0.041 µM in the experiment with HCT-116.
With `CCc1ccc(-c2[nH]nc3c2C(=O)c2c(NC(C)=O)cccc2-3)cc1`, the results for the IC50 in experiment [1] and in experiment [2] were 0.28 µM and 0.64 µM, respectively.
Regarding `CN(C)c1ccc(-c2[nH]nc3c2C(=O)c2c(NC(=O)CN4CCC(O)CC4)cccc2-3)cc1`, the IC50 in experiment [1] worked out at 0.033 µM; in experiment [2], 0.05 µM.
Regarding `Cn1ccc(-c2[nH]nc3c2C(=O)c2c(NC(N)=O)cccc2-3)c1`, the figures for the 50% inhibitory concentration (IC50) (in experiment [1]; in experiment [2]; in the experiment with HCT-116) were 0.026 µM, 0.13 µM and 0.064 µM, respectively.
`CN1CCN(CC(=O)Nc2cccc3c2C(=O)c2c-3n[nH]c2-c2ccc(N(C)C)cc2)CC1`: the IC50 in experiment [1] amounted to 0.029 µM; in experiment [2] it was 0.055 µM.
For the compound `CC(=O)Nc1cccc2c1C(=O)c1c-2n[nH]c1-c1sccc1C`, the IC50 is 0.26 µM in experiment [1] and greater than 3.1 µM in experiment [2].
On to `CC(=O)Nc1cccc2c1C(=O)c1c-2n[nH]c1C`, for which the concentration for half-maximal inhibition (IC50) was 11 µM in experiment [1] and greater than 4.2 µM in experiment [2].
In the case of `CN1CCN(CC(=O)Nc2cccc3c2C(=O)c2c-3n[nH]c2-c2ccc(N3CCOCC3)cc2)CC1`, the figures for the IC50 in experiment [1] and in experiment [2] were 0.042 µM and 0.19 µM, respectively.
As for `CN(C)c1ccc(-c2[nH]nc3c2C(=O)c2c(NC(=O)CN4CCC(CN)CC4)cccc2-3)cc1`, the IC50 in experiment [1] amounted to 0.015 µM; in experiment [2] it was 0.007 µM; in the experiment with HCT-116, 0.074 µM.
With `NC(=O)Nc1cccc2c1C(=O)c1c-2n[nH]c1-c1ccco1`, the figures for the IC50 in experiment [1] and in experiment [2] were 0.086 µM and 0.84 µM, respectively.
Regarding `CC(=O)Nc1cccc2c1C(=O)c1c(-c3ccccc3)n[nH]c1-2`, the IC50 in experiment [1] was determined as 0.24 µM; in experiment [2] it was 0.84 µM.
Regarding `Cc1ccc(-c2[nH]nc3c2C(=O)c2c(NC(N)=O)cccc2-3)s1`, the concentration for half-maximal inhibition (IC50) is 0.013 µM in experiment [1], 0.053 µM in experiment [2] and 0.029 µM in the experiment with HCT-116.
Regarding `CC(=O)Nc1cccc2c1C(=O)c1c-2n[nH]c1-c1ccc(Oc2ccccc2)cc1`, the IC50 in experiment [1] and in experiment [2] was greater than 2.5 µM throughout.
For `Cc1ccsc1-c1[nH]nc2c1C(=O)c1c(NC(N)=O)cccc1-2`, the IC50 in experiment [1] came out at 0.017 µM; in experiment [2], 0.35 µM; in the experiment on HCT-116, 0.14 µM.
In the case of `NCC1CCN(CC(=O)Nc2cccc3c2C(=O)c2c-3n[nH]c2C2CC2)CC1`, the figures for the IC50 in experiment [1] and in experiment [2] were 0.055 µM and 0.43 µM, respectively.
For `NC(=O)Nc1cccc2c1C(=O)c1c-2n[nH]c1-c1ccsc1`, the 50% inhibitory concentration (IC50) was determined as 0.009 µM in experiment [1], 0.067 µM in experiment [2] and 0.36 µM with HCT-116.
`CCCc1ccc(-c2[nH]nc3c2C(=O)c2c(NC(C)=O)cccc2-3)cc1`: the half-maximal inhibitory concentration (IC50) came out at 0.49 µM in experiment [1] and 1.9 µM in experiment [2].
The like results for `CC(C)c1[nH]nc2c1C(=O)c1c(NC(=O)CN3CCC(CN)CC3)cccc1-2` were, in that order, 0.048 µM and 0.34 µM.
`CC(=O)Nc1cccc2c1C(=O)c1c-2n[nH]c1-c1ccc(O)cc1`: the results for the IC50 in experiment [1] and in experiment [2] were 0.53 µM and 2.3 µM, respectively.
Consider `CCOC(=O)c1ccc(-c2[nH]nc3c2C(=O)c2c(NC(N)=O)cccc2-3)s1`, for which the half-maximal inhibitory concentration (IC50) worked out at 0.13 µM in experiment [1] and 0.3 µM in experiment [2].
As for `NC(=O)C1CCN(CC(=O)Nc2cccc3c2C(=O)c2c-3n[nH]c2C2CCCCC2)CC1`, the results for the IC50 in experiment [1] and in experiment [2] were 0.036 µM and greater than 0.57 µM, respectively.
`CC(=O)Nc1cccc2c1C(=O)c1c-2n[nH]c1-c1cc(Cl)sc1Cl`: the IC50 in experiment [1] and in experiment [2] was greater than 2.6 µM in each case.
As for `CC(=O)Nc1cccc2c1C(=O)c1c-2n[nH]c1C1CCCCC1`, the IC50 in experiment [1] was 1.1 µM; in experiment [2], greater than 3.2 µM.
The like results for `CC(=O)Nc1cccc2c1C(=O)c1c(-c3ccco3)n[nH]c1-2` were, in that order, greater than 1.7 µM and greater than 3.5 µM.
Regarding `CC(=O)Nc1cccc2c1C(=O)c1c-2n[nH]c1-c1ccc(N2CCOCC2)cc1`, the values for the IC50 in experiment [1] and in experiment [2] were 0.37 µM and 0.86 µM, respectively.
As to `CC(=O)Nc1cccc2c1C(=O)c1c-2n[nH]c1C1CC1`, the IC50 in experiment [1] was 0.48 µM; in experiment [2], greater than 3.7 µM.
As to `NC(=O)C1CCN(CC(=O)Nc2cccc3c2C(=O)c2c-3n[nH]c2C2CC2)CC1`, the IC50 is 0.026 µM in experiment [1], greater than 0.099 µM in experiment [2] and 0.12 µM in the experiment on HCT-116.
Consider `CC(=O)Nc1cccc2c1C(=O)c1c-2n[nH]c1-c1cccs1`, for which the IC50 in experiment [1] stood at 0.18 µM; in experiment [2], 4.5 µM.
`CC(=O)Nc1cccc2c1C(=O)c1c-2n[nH]c1-c1cccnc1`: the figures for the IC50 in experiment [1] and in experiment [2] were 0.77 µM and greater than 1.6 µM, respectively.
In the case of `CC(=O)Nc1cccc2c1C(=O)c1c-2n[nH]c1-c1ccc(N(C)C)cc1`, the figures for the IC50 in experiment [1] and in experiment [2] were 0.32 µM and 0.31 µM, respectively.
On to `NC(=O)Nc1cccc2c1C(=O)c1c-2n[nH]c1C1CC1`, for which the 50% inhibitory concentration (IC50) in experiment [1] was found to be 0.14 µM; in experiment [2], 1.4 µM.
Turning to `COc1ccc(-c2[nH]nc3c2C(=O)c2c(NC(=O)CN4CCC(CN)CC4)cccc2-3)cc1`, the IC50 came to 0.014 µM in experiment [1] and 0.013 µM in experiment [2].
On to `CC(=O)Nc1cccc2c1C(=O)c1c-2n[nH]c1-c1ccncc1`, for which the values for the IC50 in experiment [1] and in experiment [2] were 0.076 µM and 1.3 µM, respectively.
On to `CC(C)c1n[nH]c2c1C(=O)c1c(NC(=O)CN3CCC(C(N)=O)CC3)cccc1-2`, for which the figures for the IC50 (in experiment [1]; in experiment [2]; with HCT-116) were 0.021 µM, greater than 1.3 µM and 0.29 µM, respectively.
Regarding `CCc1[nH]nc2c1C(=O)c1c(NC(=O)CN3CCC(CN)CC3)cccc1-2`, the IC50 was determined as 0.24 µM in experiment [1] and 1.3 µM in experiment [2].
Consider `CCCCc1ccc(-c2[nH]nc3c2C(=O)c2c(NC(C)=O)cccc2-3)cc1`, for which the IC50 is greater than 0.56 µM in experiment [1] and greater than 2.8 µM in experiment [2].
Take `O=C(CN1CCOCC1)Nc1cccc2c1C(=O)c1c-2n[nH]c1-c1ccc(N2CCOCC2)cc1`: the half-inhibitory concentration (IC50) in experiment [1] came to 0.037 µM; in experiment [2], 0.12 µM.
The like results for `Cc1cc(-c2[nH]nc3c2C(=O)c2c(NC(N)=O)cccc2-3)c(C)s1` were, in that order, 0.061 µM and greater than 1.5 µM.

(Values after ChEMBL document CHEMBL1136010, “Synthesis and evaluation of indenopyrazoles as cyclin-dependent kinase inhibitors. 3. Structure activity relationships at C3(1,2)” (J Med Chem, 2002).)
